The results in this text go back to ChEMBL document CHEMBL5226322, “Harnessing the Role of HDAC6 in Idiopathic Pulmonary Fibrosis: Design, Synthesis, Structural Analysis, and Biological Evaluation of Potent Inhibitors” (J Med Chem, 2021).

Series [1] in a line: Solubility of the compound at pH 7.4 PBS buffer incubated for 24 hrs by HPLC-UV analysis. Format: physicochemical. Conditions: pH 7.4, 24 h. The essentials: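 Compound from 10 mM DMSO stock diluted to 250 μM (2.5% DMSO), either in 50 mM acetic acid (pH 3.0) or in 50 mM aqueous PBS (pH 7.4). Shaken 24 h at 25 °C, PTFE-filtered and diluted 1:2. Quantified by RP-18 HPLC-UV at 254 nm against a 250 μM standard in MeCN/water. Run in triplicate and averaged.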

Series [2] has as its system Heart. As to the kind of experiment: Cardiotoxicity in Langendorff-perfused Sprague-Dawley rat heart assessed as effect on HR at 0.01 uM by ECG analysis (reference value: 235.7 +/-8.3 bpm). Type of series: toxicity, tissue-based.
Series [3] deals with Heart. The series is described as follows: Cardiotoxicity in Langendorff-perfused Sprague-Dawley rat heart assessed as effect on HR at 10 uM by ECG analysis (reference value: 235.7 +/-8.3 bpm). Type of series: toxicity, tissue-based.
In series [4] the test system is Heart. As to the kind of experiment: Cardiotoxicity in Langendorff-perfused Sprague-Dawley rat heart assessed as effect on PQ interval time at 0.1 uM by ECG analysis (reference value: 43.6 +/-2.5 milliseconds). Format: toxicity, tissue-based.
The subject of series [5] is Heart. As to the kind of experiment: Cardiotoxicity in Langendorff-perfused Sprague-Dawley rat heart assessed as effect on QRS interval time at 10 uM by ECG analysis (reference value: 15.2 +/-0.2 milliseconds). Format: toxicity, tissue-based.
In series [6] the test system is Heart. As to the kind of experiment: Cardiotoxicity in Langendorff-perfused Sprague-Dawley rat heart assessed as effect on QT interval time at 0.01 uM by ECG analysis (reference value: 76.2 +/-2.9 milliseconds). Format: toxicity, tissue-based.
For series [7], the system named is Heart. The series is described as follows: Cardiotoxicity in Langendorff-perfused Sprague-Dawley rat heart assessed as effect on QT interval time at 10 uM by ECG analysis (reference value: 76.2 +/-2.9 milliseconds). Format: toxicity, tissue-based.
The test system of series [8] is Heart. As to the kind of experiment: Cardiotoxicity in Langendorff-perfused Sprague-Dawley rat heart assessed as effect on QTc interval time at 0.01 uM by ECG analysis (reference value: 150.5 +/-5.5 milliseconds). Format: toxicity, tissue-based.
In series [9] the test system is Heart. The series is described as follows: Cardiotoxicity in Langendorff-perfused Sprague-Dawley rat heart assessed as effect on QTc interval time at 0.1 uM by ECG analysis (reference value: 150.5 +/-5.5 milliseconds). Type of series: toxicity, tissue-based.
Series [10] can be described thus: Mutagenecity in Salmonella typhimurium TA100 in presence of S9 fraction at 1 to 75 uM incubated for 90 mins by Ames test. Format: toxicity, subcellular. Conditions: salmonella enterica subsp. enterica serovar typhimurium, s9, 1.5 h, dose 1-75 µM.
A short description of series [11]: Toxicity in zebra fish embryo assessed as mild cardiac edema at 100 uM […]. Conditions: zebrafish. Set-up: species or system Danio rerio. The essentials:
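Wildtype Tübingen zebrafish larvae reared at 28.5 °C (14 h light/10 h dark) in embryo medium with methylene blue. From 3 days old, exposed for 2 days to 1, 10, 25, 50 or 100 µM in embryo medium, or 0.1% DMSO vehicle. 4 larvae per well in 400 µL, 8 larvae per group. Larvae scored for swim bladder inflation and cardiac edema.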

Values after ≈ are worked out from the molar mass of the structure shown.

The compound `CN1CCC2(CC1)c1ccccc1N(Cc1ccc(C(=O)NO)cc1)C2c1ccccc1F` (racemic) yielded a solubility in series [1] of 285 µM (≈ 127 µg/mL).

With `CC1(C)c2ccccc2N(Cc2ccc(C(=O)NO)cc2)C1c1cccnc1` (racemic), the Activity is recorded as 235.4 bpm in the series with Heart [2], 207.9 bpm with Heart [3], “Non-Toxic” in series [10] and “Toxic” in series [11]. In addition, the Time with Heart [4] was determined as 44.6 ms; in the series on Heart [5], 18 ms; with Heart [6], 78.1 ms; with Heart [7] it was 78.3 ms; with Heart [8], 154.6 ms; with Heart [9], 155.1 ms.

Usually solubility stands for the dissolved amount per volume that the medium holds. A low value points to little dissolved substance.
